Measured values published in ChEMBL document CHEMBL4715841, “Discovery of dihydropyrazino-benzimidazole derivatives as metabotropic glutamate receptor-2 (mGluR2) positive allosteric modulators (PAMs)” (Eur J Med Chem, 2020).

Each compound was assayed against Cytochrome P450 2C19 (Homo sapiens, UniProt P33261) (assay: Inhibition of CYP2C19 (unknown origin)).
Format: ADME
Outline: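 Isoform-specific CYP450 inhibition, reported as IC50 in µM.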

Sequence of Cytochrome P450 2C19 (P33261 whole entry): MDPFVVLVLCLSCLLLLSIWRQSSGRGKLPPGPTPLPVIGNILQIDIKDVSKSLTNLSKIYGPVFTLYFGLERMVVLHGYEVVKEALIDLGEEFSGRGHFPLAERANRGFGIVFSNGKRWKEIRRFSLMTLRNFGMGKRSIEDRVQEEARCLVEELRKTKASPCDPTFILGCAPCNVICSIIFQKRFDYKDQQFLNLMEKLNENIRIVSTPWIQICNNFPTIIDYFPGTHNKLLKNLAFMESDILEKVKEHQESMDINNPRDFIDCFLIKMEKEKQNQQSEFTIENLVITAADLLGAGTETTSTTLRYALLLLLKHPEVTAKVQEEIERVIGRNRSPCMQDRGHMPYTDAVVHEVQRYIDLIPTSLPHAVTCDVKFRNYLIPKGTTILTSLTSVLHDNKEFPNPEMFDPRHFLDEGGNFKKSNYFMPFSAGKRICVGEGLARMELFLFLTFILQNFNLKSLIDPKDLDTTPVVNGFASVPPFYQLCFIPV

**Q.** For `O=C1c2nc3ccccc3n2CCN1CCCCOc1ccc(OC(F)(F)F)cc1`, which IC50 is on record?
**A.** > 10000 nM

The compounds below were run against Metabotropic glutamate receptor 2 (Homo sapiens, UniProt Q14416).
Sequence of Metabotropic glutamate receptor 2 (Q14416 whole entry): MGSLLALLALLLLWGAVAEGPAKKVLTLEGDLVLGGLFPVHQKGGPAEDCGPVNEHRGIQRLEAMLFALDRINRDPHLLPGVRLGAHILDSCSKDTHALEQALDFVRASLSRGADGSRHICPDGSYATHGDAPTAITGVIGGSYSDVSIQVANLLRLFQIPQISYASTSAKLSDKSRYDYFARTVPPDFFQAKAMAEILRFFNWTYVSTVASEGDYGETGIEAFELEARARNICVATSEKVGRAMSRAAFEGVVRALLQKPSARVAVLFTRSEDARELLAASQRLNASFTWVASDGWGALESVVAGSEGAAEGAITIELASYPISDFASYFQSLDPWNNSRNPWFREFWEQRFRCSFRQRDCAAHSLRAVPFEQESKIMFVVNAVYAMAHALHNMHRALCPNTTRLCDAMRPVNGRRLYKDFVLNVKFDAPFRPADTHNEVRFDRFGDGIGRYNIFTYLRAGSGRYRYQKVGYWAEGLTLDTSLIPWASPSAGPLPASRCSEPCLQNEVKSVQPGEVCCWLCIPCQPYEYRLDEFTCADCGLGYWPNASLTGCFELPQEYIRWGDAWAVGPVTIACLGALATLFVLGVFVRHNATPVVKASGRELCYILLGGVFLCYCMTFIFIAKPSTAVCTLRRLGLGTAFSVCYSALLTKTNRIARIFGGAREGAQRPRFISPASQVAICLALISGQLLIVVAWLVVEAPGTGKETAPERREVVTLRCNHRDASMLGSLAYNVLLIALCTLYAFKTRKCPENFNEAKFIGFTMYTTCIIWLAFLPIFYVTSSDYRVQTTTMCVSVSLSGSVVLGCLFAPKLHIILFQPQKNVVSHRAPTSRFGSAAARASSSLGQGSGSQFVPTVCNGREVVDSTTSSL

**Q.** For `Fc1ccc(CCCCN2CCn3c(nc4ccccc43)C2)c(F)c1`, which EC50 is on record?
**A.** 340 nM

**Q.** For `c1ccc(CCCCCN2CCn3c(nc4ccccc43)C2)cc1`, which EC50 is on record?
**A.** 130 nM

**Q.** For `Fc1ccc(OCCCN2CCn3c(nc4ccccc43)C2)cc1Cl`, which EC50 is on record?
**A.** 170 nM

**Q.** `Cc1ccccc1OCCCCN1CCn2c(nc3ccccc32)C1=O` was tested. Which EC50 did it give?
**A.** 90 nM

**Q.** How did the EC50 turn out when `Cc1ccc(CCN2CCn3c(nc4ccccc43)C2)cc1` was run?
**A.** 2430 nM

**Q.** Which EC50 does the source give for `c1ccc(CCCCN2CCn3c(nc4ccccc43)C2)cc1` here?
**A.** 420 nM

**Q.** Which EC50 does the source give for `Clc1ccc(SCCCN2CCn3c(nc4ccccc43)C2)cc1` here?
**A.** 550 nM

**Q.** For `c1ccc(SCCCN2CCn3c(nc4ccccc43)C2)cc1`, which EC50 is on record?
**A.** 260 nM

**Q.** How did the EC50 turn out when `O=C1c2nc3ccccc3n2CCN1CCCCOc1ccc(C(F)(F)F)cc1` was run?
**A.** 40 nM

**Q.** Which EC50 does the source give for `N#Cc1ccc(CCCCN2CCn3c(nc4ccccc43)C2)cc1` here?
**A.** 2400 nM

**Q.** `O=C1c2nc3ccccc3n2CCN1CCCCOc1ccc(F)cc1Br` was tested. Which EC50 did it give?
**A.** 50 nM

**Q.** How did the EC50 turn out when `Fc1ccc(SCCCN2CCn3c(nc4ccccc43)C2)cc1F` was run?
**A.** 90 nM

**Q.** Which EC50 does the source give for `Fc1cccc(CCN2CCn3c(nc4ccccc43)C2)c1` here?
**A.** 4700 nM

**Q.** How did the EC50 turn out when `COc1ccc(CCCCN2CCn3c(nc4ccccc43)C2)c(F)c1` was run?
**A.** 1210 nM

**Q.** How did the EC50 turn out when `COc1ccccc1C1CCN(Cc2nc3ccccc3n2C)CC1` was run?
**A.** 870 nM

**Q.** How did the EC50 turn out when `O=C1c2nc3ccccc3n2CCN1CCCCOc1ccc(F)cc1F` was run?
**A.** 50 nM

**Q.** How did the EC50 turn out when `Brc1ccc(SCCCN2CCn3c(nc4ccccc43)C2)cc1` was run?
**A.** 270 nM

**Q.** With `Fc1ccc(OCCCN2CCn3c(nc4ccccc43)C2)cc1F` as the compound, how does the EC50 read?
**A.** 540 nM

**Q.** With `COc1ccc(CCCCN2CCn3c(nc4ccccc43)C2)cc1` as the compound, how does the EC50 read?
**A.** 2280 nM

**Q.** For `Fc1cc(Cl)ccc1CCCCN1CCn2c(nc3ccccc32)C1`, which EC50 is on record?
**A.** 540 nM

**Q.** Which EC50 does the source give for `Fc1ccc(SCCCN2CCn3c(nc4ccccc43)C2)cc1` here?
**A.** 320 nM

**Q.** For `Clc1ccc(OCCCN2CCn3c(nc4ccccc43)C2)cc1Cl`, which EC50 is on record?
**A.** 70 nM

**Q.** For `COc1ccc(CCN2CCn3c(nc4ccccc43)C2)cc1`, which EC50 is on record?
**A.** 2740 nM

**Q.** `O=C1c2nc3ccccc3n2CCN1CCCCOc1ccc(Cl)cc1` was tested. Which EC50 did it give?
**A.** 70 nM

**Q.** Which EC50 does the source give for `Fc1ccc(SCCCN2CCn3c(nc4ccccc43)C2)c(F)c1` here?
**A.** 350 nM

**Q.** How did the EC50 turn out when `Fc1cc(C(F)(F)F)ccc1CCCCN1CCn2c(nc3ccccc32)C1` was run?
**A.** 970 nM

**Q.** For `O=C1c2nc3ccccc3n2CCN1CCCOc1ccc(Cl)c(Cl)c1`, which EC50 is on record?
**A.** 90 nM

**Q.** How did the EC50 turn out when `Cn1c(CN2CCC(c3ccccc3F)CC2)nc2ccccc21` was run?
**A.** 130 nM
